Screening data as filed in PubChem BioAssay.
A selection: hits, their analogues and other compounds. The true share with any hit is near 2.3%.
PTK2B oligo ant – antagonists of Pyk2 self-association, primary screen, Q293 cells, FERM NanoBiT luminescence, HTS; hits give low values; Protein-tyrosine kinase 2-beta (Homo sapiens), Q14289; actives 0.83% (n = 99,000); AID 1347419, 2020; z-score (the deposit names both 25 µM and 10 µM);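 active = Z-score of -3 or lower, scaled per plate to the spread of control and sample wells; inactive = z-score above -3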;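 note: negative z-score means lost luminescence so less FERM oligomerization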
Ecoli tolC – growth inhibitors of E. coli tolC mutant, primary screen, strain BW25113 ΔtolC::kan, 384-well. OD615. growth inhibition, % at 10 µM (by protocol). actives 2.2% (n = 65,000). AID 573, 2007;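 active = growth inhibition at or above a cutoff equal to the mean over every tested compound plus 3 SD, cut at about 60% in these data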;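 note: growth measured after 20 h incubation at 37 °C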
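Test system – E. coli BW25113 ΔtolC::kan, tolC deletion mutant strain · Detection – OD at 615 nm · Buffer or medium – LB with kanamycin 50 µg/mL · Times – 20 h compound exposure of bacteria at 37 °C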
Mac1 fbg inh – inhibitors of CD11b/CD18 adhesion to fibrinogen, primary screen, K562 cells, luminescence. inhibition, % at 10 µM. Integrin beta-2 (Homo sapiens) + Integrin alpha-M (Homo sapiens), P05107+P11215. ATPlite luminescence; Mn2+ added to activate the integrin. AID 1497, 2009. actives 0.54% (n = 93,000);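 active = primary inhibition of 50% or more at 10 µM, then 40% or more on retest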
Target sequence (P05107 whole entry, looked up, other chains not shown): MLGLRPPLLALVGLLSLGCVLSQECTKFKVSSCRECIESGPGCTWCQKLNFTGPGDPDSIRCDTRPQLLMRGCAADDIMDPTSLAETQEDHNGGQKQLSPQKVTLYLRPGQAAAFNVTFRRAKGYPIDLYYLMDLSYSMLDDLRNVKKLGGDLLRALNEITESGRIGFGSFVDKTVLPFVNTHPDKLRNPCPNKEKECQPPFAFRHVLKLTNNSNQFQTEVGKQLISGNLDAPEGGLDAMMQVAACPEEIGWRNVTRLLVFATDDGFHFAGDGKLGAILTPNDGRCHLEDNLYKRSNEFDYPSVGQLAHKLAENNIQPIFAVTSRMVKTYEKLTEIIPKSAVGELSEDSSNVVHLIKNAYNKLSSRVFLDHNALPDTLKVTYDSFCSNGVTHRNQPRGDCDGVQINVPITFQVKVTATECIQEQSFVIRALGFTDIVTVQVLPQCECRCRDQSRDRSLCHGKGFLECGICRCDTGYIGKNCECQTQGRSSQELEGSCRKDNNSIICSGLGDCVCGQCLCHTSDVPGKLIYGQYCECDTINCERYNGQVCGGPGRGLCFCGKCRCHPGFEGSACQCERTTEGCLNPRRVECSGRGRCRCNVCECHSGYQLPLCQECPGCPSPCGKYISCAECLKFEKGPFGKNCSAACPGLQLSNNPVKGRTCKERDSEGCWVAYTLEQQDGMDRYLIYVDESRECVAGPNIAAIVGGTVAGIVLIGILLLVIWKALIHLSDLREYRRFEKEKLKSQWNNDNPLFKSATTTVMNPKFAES
CD11b adhes enh – enhancers of CD11b/CD18 adhesion to fibrinogen, primary screen, K562 cells, luminescence | Integrin beta-2 (Homo sapiens) + Integrin alpha-M (Homo sapiens), P05107+P11215 | activation, % at 10 µM | actives 0.07% (n = 93,000) | ATPlite luminescence;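 active = 10 µM primary screen giving 50% or more activity, confirmed by 40% or more on retest at that dose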
E coli WT exp – growth inhibitors of wild-type E. coli, primary screen, strain BW25113, expanded library, OD600. OD600 absorbance. growth inhibition, % at 100 µM. actives 0.15% (n = 98,000). AID 710, 2007;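 active = growth inhibition above about 50% at one test dose, limit read from the data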;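 note: growth measured after 20 h incubation at 37 °C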
Of the large screens only hits and unclear results are named; the others gave an inactive call.

CN(C)c1ccc(C2C=C(c3ccc(Cl)cc3OC(F)F)Nc3ncnn32)cc1 (stereo unspecified)	Ecoli tolC 96
CCn1cc(C(=O)O)c(=O)c2cc(F)c(N3CCN(S(=O)(=O)c4ccc(NC(=O)OC)cc4)CC3)cc21	none (no result: PTK2B oligo ant, Ecoli tolC, E coli WT exp)
CCOc1cccc(NC(=O)C2CC(=O)N(C)C(=Nc3cccc(F)c3)S2)c1 (stereo unspecified)	Ecoli tolC 88
CCn1cc(C(=O)NCC2CCCO2)c(=O)c2cc(F)c(N3CCN(C)CC3)cc21 (stereo unspecified)	none (no result: Mac1 fbg inh, CD11b adhes enh)
C/C(=N\OC(=O)c1ccc(OC(C)C)cc1)c1ccc(C)c(C)c1	Mac1 fbg inh 66 (no result: Ecoli tolC)
CCCSc1cc(N2CCOCC2)nc(-c2ccccc2Cl)n1	none (no result: Ecoli tolC)
Cc1ccc(C(c2nnnn2CCc2ccccc2)N2CCSCC2)cc1 (stereo unspecified)	Ecoli tolC 64 (no result: Mac1 fbg inh)
COC(=O)C1=C(N)N(c2ccccc2C(F)(F)F)C2=C(C(=O)CCC2)C1c1ccc2c(c1)OCO2 (stereo unspecified)	PTK2B oligo ant -4.3 (no result: Ecoli tolC)
COc1cccc(-c2nnc(NC(=O)c3ccc(S(=O)(=O)N4CCOCC4)cc3)o2)c1	Ecoli tolC 93.8
COC(=O)C(C(C)=O)C1=C/C(=N\S(=O)(=O)c2ccc(C)cc2)c2ccccc2C1=O (stereo unspecified)	Mac1 fbg inh 66 (no result: Ecoli tolC)
N=c1c2c(n(Cc3ccc(Cl)c(Cl)c3)c3c1CCC3)CCCC2	Ecoli tolC 100.0
CCCCCCC(=O)N1CCN(c2cc3c(cc2F)c(=O)c(C(=O)O)cn3CC)CC1	none (no result: Mac1 fbg inh, CD11b adhes enh, E coli WT exp)
Cc1ccc(-c2cc(C(F)F)n3ncc(C(=O)N4CCN(c5cccc(C)c5C)CC4)c3n2)cc1	none (no result: Ecoli tolC)
COC(=O)c1ccccc1NC(=O)N1c2ccccc2CC1C (stereo unspecified)	Ecoli tolC 95.0
Cc1cc(NC(=O)COC(=O)[C@H](C)NC(=O)c2ccccc2)no1	none (no result: Ecoli tolC)
CC1CCCC(C)N1C(=O)CN1C(=O)C(C)(C)Oc2ccc(C(=O)NC3CCCC3)cc21 (stereo unspecified)	none
CCc1nc(N)c(C#N)c(-c2cccc3ccccc23)c1C	none (no result: Ecoli tolC, Mac1 fbg inh, CD11b adhes enh, E coli WT exp)
COC(=O)Nc1snnc1C	none (no result: Ecoli tolC)
CC(Nc1ccc(Br)cn1)c1cc(Cl)ccc1O (stereo unspecified)	PTK2B oligo ant -3.5, Ecoli tolC 100
O=C(Nc1ccc2c(c1)OCCO2)c1coc2ccccc2c1=O	Mac1 fbg inh 52 (no result: PTK2B oligo ant, Ecoli tolC, E coli WT exp)
CC/C(=N\OC(=O)c1ccc(OC(C)C)cc1)c1ccc(C)cc1	Mac1 fbg inh 80 (no result: Ecoli tolC)
CC(=O)Nc1nc2nc(-c3ccccc3)cc(-c3ccccc3)n2n1	none (no result: Ecoli tolC)
COc1ccc(-c2oc(NC(=O)CCl)c(C#N)c2-c2ccc(OC)cc2)cc1	none (no result: Ecoli tolC)
Cc1cccc(NS(=O)(=O)c2cc(C(=O)N3CCc4ccccc4C3)ccc2Cl)c1C	none (no result: Ecoli tolC)
O=[N+]([O-])c1cc(S(=O)(=O)Nc2cccc(C(F)(F)F)c2)ccc1-n1nnc2ccccc21	Mac1 fbg inh 95 (no result: Ecoli tolC)
CCOC(=O)NC(NCC(O)c1ccccc1)(C(F)(F)F)C(F)(F)F (stereo unspecified)	none
NC1=NC(=O)C(CC(=O)c2ccc(Cl)cc2)S1 (stereo unspecified)	none (no result: PTK2B oligo ant, Ecoli tolC, E coli WT exp)
O=C(c1ccco1)N1CCN(c2nc(C3CC3)nc3sc4c(c23)CCCC4)CC1	Ecoli tolC 77
CCN(CC)S(=O)(=O)c1ccc2oc(Nc3ccc4c(c3)OCCO4)nc2c1	PTK2B oligo ant -3.5 (no result: Ecoli tolC)
CCOC(=O)c1cnc(-n2nc(C)cc2C)nc1NCCc1ccccc1	Ecoli tolC 100
C=CCc1c(C)nc(SCc2nc3ccccc3c(=O)[nH]2)[nH]c1=O	Ecoli tolC 100
Cc1cc(/C=N/n2cnnc2)c(C)n1-c1ccc(OCc2ccc(F)cc2)cc1	none
Cc1ccc(NC(=O)CN(C)S(=O)(=O)c2cccc3nsnc23)cc1Cl	Ecoli tolC 74
COc1cccc(C(=O)COC(=O)C(C)N2C(=O)C3C4C=CC(C4)C3C2=O)c1 (stereo unspecified)	none (no result: Ecoli tolC)
COc1cccc(Nc2nnc(SCc3cc([N+](=O)[O-])cc4c3OCOC4)s2)c1	PTK2B oligo ant -3.3 (no result: Ecoli tolC)
c1ccc(-c2cccc(-c3ccccn3)n2)nc1	Ecoli tolC 73, E coli WT exp 68
CCCOc1nc(N)c(C#N)c(-c2ccccc2F)c1C#N	PTK2B oligo ant -3.1
O=C(Nc1sc2c(c1C(=O)NCc1cccnc1)CCCC2)c1ccco1	none (no result: Mac1 fbg inh)
C/C=C(/C(=C/C)c1ccc(O)cc1)c1ccc(O)cc1	none (no result: PTK2B oligo ant, Mac1 fbg inh, CD11b adhes enh, E coli WT exp)
COc1ccc(-c2cn3c4c(sc3n2)CCCC4)cc1	Mac1 fbg inh 55
OCc1cn(-c2ccccc2)nc1-c1ccc(-c2nn(-c3ccccc3)cc2CO)cc1	none
CCOc1ccc(OCCCCNCCN)cc1	none (no result: PTK2B oligo ant, Ecoli tolC)
Cc1ccc(-c2nnc(N3CCN(c4ccccn4)CC3)c3ccccc23)cc1	Ecoli tolC 100
Cc1cc(C)c(C#N)c(SCC2COc3ccccc3O2)n1 (stereo unspecified)	PTK2B oligo ant -3.3
COc1ccccc1C(c1nnnn1Cc1ccccc1)N1CCN(c2nc3ccccc3s2)CC1 (stereo unspecified)	PTK2B oligo ant -3.8
CN(c1ccccc1)C(c1ccc(F)cc1)c1nnnn1C1CCCC1 (stereo unspecified)	Ecoli tolC 73
CCOc1cccc(NC(=O)C2CC(=O)N(C)C(=Nc3ccccc3)S2)c1 (stereo unspecified)	none
O=C(c1cc2cc(Br)cc(Br)c2oc1=O)N1CCCc2ccccc21	none (no result: PTK2B oligo ant, Ecoli tolC)
c1ccc(Cn2nnnc2C(c2ccccc2)N2CCN(c3nc4ccccc4s3)CC2)cc1 (stereo unspecified)	PTK2B oligo ant -4.1
CCn1c(SCC(=O)Nc2nc(-c3ccccc3)cs2)nnc1-c1ccccc1O	PTK2B oligo ant -3.1, Ecoli tolC 86
COC(=O)c1sccc1NC(=O)c1cccc(OC)c1	none (no result: Ecoli tolC)
N#CC1=C(N)NC(SCC(=O)Nc2ccc(Br)cc2)=C(C#N)C12CCCCC2	Mac1 fbg inh 83 (no result: Ecoli tolC)
CC(C)OC(=O)c1ccc(NC(=O)Cn2c(-c3nonc3N)nc3ccccc32)cc1	PTK2B oligo ant -4.2 (no result: Ecoli tolC, Mac1 fbg inh, CD11b adhes enh, E coli WT exp)
CC(Oc1ccc(F)cc1)C(=O)Nc1sc2c(c1C(=O)NCc1cccnc1)CCCC2 (stereo unspecified)	PTK2B oligo ant -3.1 (no result: Ecoli tolC)
CCn1cc(C(=O)O)c(=O)c2ccc(C)nc21	none (no result: PTK2B oligo ant, Mac1 fbg inh, CD11b adhes enh, E coli WT exp)
CCC(Oc1ccccc1)C(=O)Nc1nnc(C)s1 (stereo unspecified)	none
CCc1cccc(CC)c1NC(=O)COC(=O)c1ccccc1-c1nc2ccccc2s1	none (no result: PTK2B oligo ant, Ecoli tolC, E coli WT exp)
COC(=O)CSc1nc(N2CCCCC2)c2c(c1C#N)CCCC2	Ecoli tolC 64
C=C(C)COc1ccc(-c2[nH]ncc2-c2ccccc2)c(O)c1	none (no result: Ecoli tolC, Mac1 fbg inh, CD11b adhes enh)
COc1ccc(-c2nnc(NC(=O)c3ccc(S(=O)(=O)N4CCCc5ccccc54)cc3)o2)cc1	PTK2B oligo ant -3.74
CC(C(=O)Nc1sc2c(c1C(=O)NCC1CCCO1)CCC2)N1C(=O)c2ccccc2C1=O (stereo unspecified)	none (no result: PTK2B oligo ant, Ecoli tolC, E coli WT exp)
COc1ccc(-c2cc(C(=O)N3CCCc4ccccc43)no2)cc1OC	none
COc1ccc(-n2c(NC(=O)c3ccc(Br)o3)c(C#N)c3nc4ccccc4nc32)cc1	Mac1 fbg inh 90 (no result: PTK2B oligo ant, Ecoli tolC)
CCC(Oc1ccccc1)C(=O)Nc1nnc(C(F)(F)F)s1 (stereo unspecified)	Ecoli tolC 87, Mac1 fbg inh 74
